Data set [1] deals with T1, OXR1 (Homo sapiens, UniProt Q8N573).
T1 sequence (Q8N573 1-874): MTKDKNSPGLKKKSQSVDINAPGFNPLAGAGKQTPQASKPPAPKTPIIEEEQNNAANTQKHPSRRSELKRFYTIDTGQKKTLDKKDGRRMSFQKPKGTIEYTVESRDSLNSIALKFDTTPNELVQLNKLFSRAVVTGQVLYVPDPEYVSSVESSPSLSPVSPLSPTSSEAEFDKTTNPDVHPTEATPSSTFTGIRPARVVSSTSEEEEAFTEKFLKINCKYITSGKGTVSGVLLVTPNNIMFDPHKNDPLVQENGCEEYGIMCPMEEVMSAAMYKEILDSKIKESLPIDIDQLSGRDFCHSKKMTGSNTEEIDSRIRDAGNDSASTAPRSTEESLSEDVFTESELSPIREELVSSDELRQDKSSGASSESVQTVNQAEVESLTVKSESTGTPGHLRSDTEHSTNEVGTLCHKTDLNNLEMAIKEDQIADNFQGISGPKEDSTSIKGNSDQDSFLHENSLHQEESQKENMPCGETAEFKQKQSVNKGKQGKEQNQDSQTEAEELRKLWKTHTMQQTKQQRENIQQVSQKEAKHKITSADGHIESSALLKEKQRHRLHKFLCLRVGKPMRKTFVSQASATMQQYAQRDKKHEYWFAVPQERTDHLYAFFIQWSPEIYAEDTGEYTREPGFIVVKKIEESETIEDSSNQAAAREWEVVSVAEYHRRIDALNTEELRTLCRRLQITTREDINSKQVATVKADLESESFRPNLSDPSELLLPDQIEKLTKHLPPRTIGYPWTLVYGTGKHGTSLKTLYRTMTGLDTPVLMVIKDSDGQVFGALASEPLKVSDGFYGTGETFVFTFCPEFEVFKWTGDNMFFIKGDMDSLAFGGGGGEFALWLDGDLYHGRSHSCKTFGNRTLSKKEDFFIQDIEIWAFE
Put plainly: OXR1 degradation assay using western blot. The settings on record: 5 µM, 24 h, WI-38 IR-SCs and NCs. Format: cell-based. The method, boiled down:
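Low-passage (<25) WI-38 cells, plus senescent cells made by 15 Gy ¹³⁷Cs γ-irradiation (1.080 Gy/min). Both cultured at 37 °C, 5% CO2, then given 5 µM test compound or vehicle for 24 h. Lysed in RIPA with EDTA/EGTA and transferred to PVDF. Blocked with 5% nonfat milk/TBST. Probed overnight at 4 °C for OXR1 and β-actin, HRP secondaries, ECL/autoradiography. Quantified as mean ± SEM, n = 3.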

In data set [2] the test system is mice. The conditions noted are these: cited from earlier work.
Data set [3] has as its system ROS production in WI-38 IR-SCs. The data set can be described thus: ROS assay with dihydrorhodamine 123, flow cytometry. Type of data set: cell-based, Human. The settings on record: […] treatment, DHR 123 30 min.
Data set [4] has as its system WI-38 IR-SCs. The data set can be described thus: Apoptosis assay, Annexin V / propidium iodide flow cytometry. Format: cell-based, Human. The conditions noted are these: QVD 10 µM with 49 1 µM, 48 h and 72 h.

For the compound `C=C1CCCN(C(=O)/C=C/c2cc(OC)c(OC)c(OC)c2)C1=O` [Compound 47, (E)-3-Methylene-1-(3-(3,4,5-trimethoxyphenyl)acryloyl)piperidin-2-one], in data set [1], the “OXR1 levels (western blot)” value is “selectively reduced the levels of OXR1 in SCs”. Still for that read-out and setting: in the case of `C=C1CCN(C(=O)/C=C/c2cc(OC)c(OC)c(OC)c2)C1=O` [Compound 48, (E)-3-Methylene-1-(3-(3,4,5-trimethoxyphenyl)acryloyl)pyrrolidin-2-one] it was “selectively reduced the levels of OXR1 in SCs”; in that of `C=C1CCCCN(C(=O)/C=C/c2cc(OC)c(OC)c(OC)c2)C1=O` [Compound 49, (E)-3-Methylene-1-(3-(3,4,5-trimethoxyphenyl)acryloyl)azepan-2-one], “selectively reduced the levels of OXR1 in SCs”. As for `COc1cc(/C=C/C(=O)N2CCC=CC2=O)cc(OC)c1OC` [PL, piperlongumine], the “maximum tolerated oral dose” value in data set [2] (mice, oral) was greater than 1000 mg/kg. Moreover, in data set [2] (oral dosing), the “effective therapeutic dose for cancer” value was no less than 2.4 mg/kg. For the same compound, the “ROS levels (DHR 123 fluorescence)” value in data set [3] was “moderate increase of the ROS levels”. In addition, the “OXR1 levels (western blot)” value in data set [1] is “abrogated the upregulation of OXR1”. With `CC(C)[C@H](NC(=O)c1ccc2ccccc2n1)C(=O)N[C@@H](CC(=O)O)C(=O)COc1c(F)cccc1F` [QVD], the “effect of pan-caspase inhibitor on 49-induced apoptosis and death” value in data set [4] is “significantly reduced apoptosis and partially rescued SCs from 49-induced death”.

These data come from paper PMC6087492 (Bioorganic & medicinal chemistry, 2018).
